# Test results as given in ChEMBL document CHEMBL1123281, “Synthesis and rat lens aldose reductase inhibitory activity of some benzopyran-2-ones” (J Med Chem, 1986).
# Target: T1, Aldo-keto reductase family 1 member B1 (Rattus norvegicus, UniProt P07943)
# Assay: Compound was tested for inhibitory concentration against rat lens aldose reductase (noncompetitive inhibition type)
# Method in brief: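 Crude supernatant from 50 rat lenses homogenized in distilled water, centrifuged 10 000 rpm, 10 min, 0–5 °C. Read-out was NADPH decrease at 340 nm over 5 min in 0.1 M phosphate pH 6.2, 0.104 mM NADPH, 10 mM DL-glyceraldehyde. IC50 came from least-squares log dose–response fits, using ≥4 concentrations ×4 replicates. Inhibition type was read from double-reciprocal plots with 0.0625–1.0 mM substrate.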
row,SMILES,IC50 [µM]
1,COc1ccc2c(CC(=O)O)cc(=O)oc2c1,0.37
2,Cc1cc(=O)oc2cc(O)ccc12 [HYMECROMONE],62
3,"Cc1cc(=O)oc2cc(O)cc(O)c12 [5,7-DIHYDROXY-4-METHYLCOUMARIN]",17
4,COc1ccc2c(CCC(=O)O)cc(=O)oc2c1,2.1
5,O=C(O)Cc1cccc2ccccc12,32
6,O=C(O)Cc1cc(=O)oc2cc(O)cc(O)c12,0.26
7,O=C(O)Cc1cc(=O)oc2cc(O)ccc12,0.15
8,CC(=O)Oc1ccc2c(CC(=O)O)cc(=O)oc2c1,61

# Target: T1, Aldo-keto reductase family 1 member B1
# Assay: Compound was tested for inhibitory concentration against rat lens aldose reductase (uncompetitive inhibition type)
row,SMILES,IC50 [nM]
1,COC(=O)Cc1cc(=O)oc2cc(O)ccc12,38000
2,O=C(O)Cc1cc(=O)oc2c1ccc1ccccc12,140
3,COc1ccc2c(/C=C/C(=O)O)cc(=O)oc2c1,4400
4,O=C(O)Cc1cc(=O)oc2cc(Cl)ccc12,560
5,Cc1cc(=O)oc2c(O)c(O)ccc12 [4-METHYLDAPHNETIN],10000
6,NC(=O)Cc1cc(=O)oc2cc(O)ccc12,10000
7,O=C(O)Cc1cc(=O)oc2ccc3ccccc3c12,20
8,COc1ccc2c(C(=O)O)cc(=O)oc2c1,11000
9,O=C(O)Cc1cc(=O)oc2ccccc12,600
10,CCc1ccc2c(CC(=O)O)cc(=O)oc2c1,240

# Target: Aldo-keto reductase family 1 member B1 (Rattus norvegicus) (UniProt P07943)
# Assay: Compound was tested for percent inhibition at 10 e-4 M against rat lens aldose reductase
# Method in brief: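 Single-concentration screen at 100 μM against crude rat lens supernatant. The reaction mix was 0.1 M phosphate pH 6.2, 0.104 mM NADPH and 10 mM DL-glyceraldehyde, started with substrate. NADPH loss was followed at 340 nm for 5 min, with inhibitor included in the blanks. Percent inhibition compares the rate with a substrate-only control. Final Me2SO was ≤1%.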
row,SMILES,inhibition [%]
1,CCc1ccc2c(C)cc(=O)oc2c1,16
2,Cc1cc(=O)oc2cc(Cl)ccc12,10
3,Cc1cc(=O)oc2ccc(O)cc12,22
4,COc1ccc2c(C)cc(=O)oc2c1,21
5,Cc1cc(=O)oc2ccccc12,19
6,CC(=O)Oc1ccc2c(C)cc(=O)oc2c1,13
